From PubChem
HTRA1 inh: HTRA1 serine protease inhibitors, primary screen, biochemical, fluorescence polarization, HTS. Q92743. inhibition, % at 5.96 µM. recombinant HTRA1, FP-rhodamine activity-based probe. 340,000 tested, 0.5% active. AID 504803, 2011; in the data active means inhibition above about 36%;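 further: 0% = enzyme with DMSO and 100% = wells lacking enzyme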
PRMT1 inh: PRMT1 methyltransferase inhibitors, primary screen, biochemical, fluorescence polarization | 370,000 tested, 1.3% active | AID 652257, 2013 | Protein arginine N-methyltransferase 1 (Homo sapiens), Q99873 | recombinant PRMT1, activity-based probe fluorescence polarization | inhibition, % at 2.79 µM;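 active means inhibition above about 21% made by adding two undisclosed values, limit read from the data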
SIAE primary: human SIAE inhibitors, primary screen, biochemical, fluorescence polarization, FP-Rh probe, 1536-well HTS; Sialate O-acetylesterase (Homo sapiens), Q9HAT2; SIAE FP-Rh probe binding; inhibition, % at 9.66 µM; 370,000 tested, 0.69% active; AID 1053197, 2014;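 active means inhibition above a cutoff: mean of compounds within the control limits plus 3 SD of those, cut at about 17% in these data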;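 further: 0% = plate median of compound wells and 100% = probe without SIAE protein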
Target sequence (Q9HAT2 whole entry, looked up): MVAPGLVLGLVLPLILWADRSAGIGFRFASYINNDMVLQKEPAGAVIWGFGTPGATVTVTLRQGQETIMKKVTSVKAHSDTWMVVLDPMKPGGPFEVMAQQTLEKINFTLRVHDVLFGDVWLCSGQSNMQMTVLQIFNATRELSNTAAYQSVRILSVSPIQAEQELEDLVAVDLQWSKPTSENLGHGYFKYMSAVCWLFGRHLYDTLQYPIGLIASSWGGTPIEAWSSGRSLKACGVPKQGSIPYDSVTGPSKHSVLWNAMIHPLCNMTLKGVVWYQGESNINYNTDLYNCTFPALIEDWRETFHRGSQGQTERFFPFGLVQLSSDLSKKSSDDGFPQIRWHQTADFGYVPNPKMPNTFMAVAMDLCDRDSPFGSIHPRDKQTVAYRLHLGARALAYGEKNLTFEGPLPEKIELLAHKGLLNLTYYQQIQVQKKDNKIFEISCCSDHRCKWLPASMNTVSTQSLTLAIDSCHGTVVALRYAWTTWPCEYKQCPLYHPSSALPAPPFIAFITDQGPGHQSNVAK
rCAG binder: binders of r(CAG) RNA repeats, primary screen, biochemical, fluorescence; r(CAG) RNA repeat, TO-PRO-1 dye displacement fluorescence; 370,000 tested, 1.3% active; inhibition, % at 3 µM;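 active means inhibition above the plate cutoff, the mean of all test compounds on that plate plus 3 SD, cut at about 35% in these data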;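 further: 0% = DMSO alone and 100% = 100 µM mitoxantrone as full dye displacement; higher means more dye released from RNA so lower well fluorescence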
ABHD4 inh: ABHD4 inhibitors, primary screen, biochemical, fluorescence polarization, mouse; purified mABHD4, FP-Rh probe fluorescence polarization; inhibition, % at 8.92 µM; 370,000 tested, 0.54% active; AID 720543, 2013;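 active means inhibition exceeding the mean over every tested compound plus 3 SD, cut at about 30% in these data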;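 further: 0% = plate median of compound wells and 100% = S159A mutant with DMSO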
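Material: mouse ABHD4 enzyme, wild type; Benchmarks: S159A mutant high control, sample median low control; Buffer or medium: HEPES pH 7.0, NaCl, Pluronic buffer; Signal: fluorescence polarization; Read-out: percent inhibition of probe binding, normalized to plate controls; Timing: pre-incubation 45 min, probe exposure 60 min, at 25 °C; Dosing: 8.92 µM, single dose.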
ABHD4 confirm: ABHD4 inhibitors, retest, confirmation, biochemical, fluorescence polarization, mouse | purified mABHD4, FP-Rh probe fluorescence polarization | 1,800 tested, 55% active | inhibition, % at 8.92 µM | shares compounds with ABHD4 inh;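 active means mean inhibition across replicates above the hit cutoff set in the primary screen, cut at about 30% in these data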;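 further: 0% = wild-type ABHD4 with DMSO and 100% = catalytically dead S159A mutant with DMSO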
The depositor's hits bear a star; . = no result given. An excerpt weighted towards active compounds, which were near 3.3% of everything screened.

SMILES	HTRA1 inh	PRMT1 inh	SIAE primary	rCAG binder	ABHD4 inh	ABHD4 confirm
COc1cccc(=O)c2c(C)n(-c3ccc(C(=O)O)cc3)c(C)c12	11.1	8.5	-2.3	5.3	30.2*	16.5
Cc1ccc(NC(=S)NCCSc2ccc(Cl)cc2)cc1	-34.1	0.1	5.9	1.0	-20.7	.
Cc1cc(O)c(-c2cc(O)c(C)cc2O)cc1O	9.2	87.5*	9.7	5.4	32.0*	25.9
Nc1ccc2nc(-c3ccccc3)[nH]c2c1	2.5	2.5	8.2	2.2	31.9*	6.3
CCN(CC)S(=O)(=O)c1ccc(O)c(C(=O)OCC(=O)N2c3ccccc3CC2C)c1 (stereo not drawn)	-10.3	-10.6	9.1	9.1	55.7*	57.5*
N[C@@H](Cc1cc(I)c(O)c(I)c1)C(=O)O	30.7	18.7	-17.1	21.4	51.0*	80.4*
CCN(CC(=O)NCc1ccc(F)cc1)C(=O)c1ccc(C)o1	-0.3	0.9	0.8	1.1	-0.5	.
COc1ccc(C(=O)CC2(O)C(=O)N(CN3CCOCC3)c3ccc(Br)cc32)cc1 (stereo not drawn)	.	0.0	5.7	0.4	0.0	.
COc1ccccc1CCn1cnc(-c2ccccc2)c1CC(C)C	.	11.7	0.7	-1.5	-11.7	.
Cc1cc2cc(CNC(=O)C(C)Oc3ccccc3)ccc2n1C (stereo not drawn)	29.7	9.7	6.1	-1.1	33.7*	14.9
O=C(N/N=C(\CC(=O)c1cccs1)C(F)(F)F)c1ccncc1	.	-3.2	9.4	9.5	9.9	.
O=C(COc1ccc(F)cc1)NNC(=O)Cn1ccc(C(F)(F)F)n1	-1.3	-5.6	0.4	-1.3	3.0	.
CCn1c(SCC(=O)Nc2ccccc2-c2ccccc2)nnc1-c1ccc(C)cc1	.	6.8	1.1	5.3	1.7	.
CC(C)C(NS(=O)(=O)c1ccccc1F)C(=O)OCC(=O)NCc1ccco1 (stereo not drawn)	3.0	3.5	8.4	3.3	4.8	.
CN(C)c1cccc(O)c1	16.2	6.4	4.3	2.6	51.1*	4.9
O=C(NN=Cc1ccc(F)cc1)c1ccccc1NS(=O)(=O)c1cccs1	3.8	-0.2	1.1	26.1	0.2	.
O=c1c2cc3cc(Cl)ccc3nc2ncn1Cc1ccc(Oc2ccccc2)cc1	.	-2.3	2.6	8.2	4.7	.
O=C(COC(=O)CSc1ccc([N+](=O)[O-])cc1)NCc1ccco1	0.5	5.6	-3.8	-0.3	3.8	.
CCCc1cc(=O)[nH]c(SCC(=O)NC2CCCCC2)n1	7.2	-1.5	2.3	2.5	93.4*	-3.4
Nc1[nH]c(C(=O)c2ccccc2)c(-c2ccc(Cl)cc2)c1C(=O)NCCc1c[nH]c2ccccc12	.	3.2	10.5	11.3	30.6*	22.7
CC(=O)Nc1ccc2nc(-c3cccs3)[nH]c2c1	-4.1	1.0	-6.1	2.7	7.1	.
COc1ccc(S(=O)(=O)NNC(=O)C(=O)NNc2ccccn2)cc1	2.2	-4.8	2.5	0.4	31.0*	26.4
NC(=O)CSc1nnc2n(N)c(=O)c3ccccc3n12	1.6	-1.9	-4.6	2.5	-9.6	.
CC1CCN(S(=O)(=O)c2ccc(Cl)s2)CC1	-4.8	1.4	0.2	2.8	3.4	.
O=[N+]([O-])c1cccc(/C=N/Nc2nc(NCc3ccccc3)nc(N3CCOCC3)n2)c1	1.0	-0.6	2.0	-2.5	46.7*	-9.7
SMILES	HTRA1 inh	PRMT1 inh	SIAE primary	rCAG binder	ABHD4 inh	ABHD4 confirm
COC(=O)N1C[C@@H]2Oc3nccnc3O[C@@H]2C[C@@H]1c1ccccc1Br	.	-4.8	-0.5	6.5	-3.3	.
CCc1ccc(OCC(=O)Nc2ccc(N3CCN(C(=O)c4ccccc4)CC3)cc2)cc1	-5.5	0.3	4.3	-3.0	58.3*	6.5
COc1ccc(N2C(=O)CS/C2=C\[N+](=O)[O-])cc1	5.5	3.3	8.2	22.2	30.2*	2.7
NC(=O)N/N=C/c1ccc(N2CCOCC2)s1	4.6	1.6	-4.1	3.4	2.1	.
COc1cccc(OC)c1C(=O)Nc1ccccc1N1CCCCC1	-10.5	-4.4	7.4	-9.0	-13.1	.
CCOC(=O)N1CCc2cc(OC)c(OC)c3c2c1cc1cc(OC)c(OC)cc13	9.6	6.4	15.8	14.0	63.2*	69.4*
COC(=O)[C@]12C[C@H](CC(=O)NCCC(C)C)C(=O)N(Cc3ccco3)C1=C[C@H](C(C)(C)C)O[C@@H]2C	.	0.2	-3.8	0.6	-2.5	.
CC1=NN(c2ccccc2)C(=O)C1C=Nc1ccc(N(C)C)cc1 (stereo not drawn)	.	29.5*	11.1	9.3	38.6*	2.0
Cc1cc(-c2n[nH]c(=S)n2CC(C)C)cs1	-2.1	-3.9	10.8	0.8	31.9*	-5.8
CN(C)/C=C/c1oc2ccc(O)cc2c1[N+](=O)[O-]	4.4	13.9	-2.1	11.2	32.4*	5.0
C/C(=N\Nc1nc2ccccc2s1)c1cccs1	10.7	2.9	8.2	10.3	31.4*	23.7
OCCN(CCO)c1cc2c3ccccc3ccc2c2ccccc12	2.0	0.0	0.2	8.2	30.3*	16.4
O=C(CSc1ncccn1)NC(=O)Cc1ccccc1	9.1	1.2	8.4	-0.5	5.6	.
CC(=O)OCC1=C(C(=O)O)N2C(=O)[C@@H](NC(=O)CSc3ccncc3)[C@H]2SC1	-4.9	19.0	12.1	15.6	0.4	.
COc1cc2oc(=O)cc(-c3ccc(-c4ccc(N(C)C)cc4)cc3)c2c(OC)c1OC	-1.8	-3.1	1.1	9.9	3.1	.
Cc1c(C)n2c(SCC(=O)NC3CCCCC3)nnc2[nH]c1=O	6.0	2.8	-2.1	-1.1	30.6*	4.6
OCCNc1nc(Nc2ccc(Br)cc2)nc2ccccc12	.	-0.8	18.5*	11.8	33.9*	46.8*
Cc1ccc(NC2=CC(=O)C(=O)c3ccccc32)cc1	8.6	1.3	8.7	5.5	37.8*	21.7
O=C(C1=C(O)C(=O)N(CCc2ccccc2)C1c1cccs1)c1ccco1 (stereo not drawn)	1.4	2.2	-3.1	9.5	35.1*	31.5*
Nc1ccc2nc(-c3cccs3)[nH]c2c1	7.0	0.5	10.9	4.1	31.4*	30.0*
